# Laboratory results reported in ChEMBL document CHEMBL4513216, “Probing the Open Global Health Chemical Diversity Library for Multistage-Active Starting Points for Next-Generation Antimalarials” (ACS Infect Dis, 2020).
# Assay: Toxicity liver stage against HepG2, at 10uM
# Format: cell-based
# Set-up: test concentration 10 uM, cell line HepG2-A16-CD81EGFP
# Settings: human, HepG2-A16-CD81EGFP cells; read-out: INHIBITION
# Summary of the method: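 Uninfected HepG2-A16-CD81EGFP cells, 3 × 10^3 per well, 1536-well, plated on prespotted compound at 10 μM final, parasite-free screening media added to match infected plates; puromycin 10 μM positive, DMSO 0.5% negative; run in parallel with 48 h PbLuc assay at 37 °C, 5% CO2; viability by CellTiter-Glo luminescence, normalized to controls.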
row,SMILES,cytotoxicity at 10 µM [%]
1,NS(=O)(=O)c1cccnc1Nc1cccc(Cl)c1Cl,-2.19
2,N#Cc1ncn(CC(=O)Cc2c(F)cccc2Cl)n1,-1.45
3,CN1CCC(N(C)C(=O)c2cnn(-c3ccccc3Br)c2N)CC1,-5.63
4,Cn1ccc2cc(C(=O)NC3CCOC(C)(C)C3)ccc21 (configuration not stated),1.67
5,O=C(COc1ccccc1)NCC1CCN(Cc2ccsc2)CC1,-4.59
6,CC(O)(CCc1ccccc1)CNC(=O)c1ccc(F)cc1 (configuration not stated),-70.3
7,COc1ncccc1C(=O)Nc1ccccc1-c1ccc(=O)n(C)n1,-0.843
8,CCN1C(=O)C(c2ccccc2)CC12CCN(S(C)(=O)=O)CC2 (configuration not stated),3.2
9,COc1ncccc1CN1C[C@@H]2C[C@@H](C(=O)NCC3CC3)N(C)[C@@H]2C1,1.2
10,O=C(Cn1nc(Br)nc1Br)N1CCCC1,5.38
11,CCN1C(=O)CCCC12CCCN(C(=O)c1cnccn1)C2 (configuration not stated),2.63
12,O=C(NCC1CC1)[C@H]1CC[C@@H]2[C@@H](CCN2Cc2ccoc2)O1,-14.1
13,CN1C(=O)C[C@@H]2[C@@H]1CCN2S(=O)(=O)Cc1ccccc1,-5.76
14,CNC(=O)C1CCN(S(C)(=O)=O)CC1,-4.81
15,Fc1cccc(Cl)c1CNCCOc1ccccn1,-11.4
16,Cc1ccc2nnc(C(=O)NCCCn3cccn3)nc2c1,-7.93
17,Oc1ccc(Cl)cc1CNCc1cccc(C(F)(F)F)c1,-6.13
18,Cc1c(Cl)c(C(F)(F)F)nn1C(C)C(=O)NC1CCN(C)CC1 (configuration not stated),-3.13
19,Cc1ccc2c(cnn2CCC(=O)NCc2csc(C3CC3)n2)c1,4.88
20,c1cnnc(N[C@@H]2CC[C@@H]3CN(Cc4ccc5[nH]ccc5c4)C[C@@H]32)c1,-7.81
21,CC(C)n1nnc(CC(=O)NCC2(c3ccccc3F)CCOCC2)n1,2.35
22,Nc1nccnc1C1CN(C(=O)c2ccnnc2)CCO1 (configuration not stated),9.48
23,CC(C)S(=O)(=O)N1CCC(c2cc3n(n2)[C@@H](C(F)(F)F)C[C@@H](C)N3)C1 (some centres not stated),-1.96

row,SMILES,cytotoxicity at 10 µM [%]
1,Cc1ccc2c(c1)OC(C)CN2C(=O)c1c[nH]c(C)cc1=O (configuration not stated),2.36
2,CCN(CC)S(=O)(=O)CC(=O)N1CCc2ccc(Cl)cc21,-5.42
3,CS(=O)(=O)c1ccc(NCc2ccccc2)cn1,13.2
4,CCc1nc(C2CCCN2C(=O)c2cnc3n[nH]c(C)c3c2)no1 (configuration not stated),7.76
5,CN(c1ncccc1C#N)C1CCN(Cc2ccncc2)CC1,-2.86
6,CNC(=O)C1CCCCN1C(=O)c1sc(-c2ccc(C)o2)nc1C (configuration not stated),4.45
7,COCCC(=O)N(CCC#N)c1ccc(C)c(C)c1,3.43
8,CC(C)(C)c1ccc(S(=O)(=O)CCNC(=O)c2cnccn2)cc1,4.92
9,Cc1ccc(S(=O)(=O)N2CCOCC2C(N)=O)c(F)c1 (configuration not stated),-5.22
10,CN1CCN(CCOc2ccc(NC(=O)c3ccncc3)cc2)CC1,-5.18
11,CCc1ccc(CNC2(c3ccc(F)cc3)CCOCC2)o1,4.68
12,CSCC1CCCN1CCc1ccncc1 (configuration not stated),0.684
13,CCCC(C)N(C)Cc1nnc(-c2ccco2)o1 (configuration not stated),2.49
14,CC(=O)NCC1CCN(C(=O)NCc2ccc3c(c2)OCCO3)CC1,-7.11
15,COc1cccc(CN(C)c2ncc(C(N)=O)cc2Cl)c1,2.53
16,CC(C)N(Cc1cccc(Cl)c1)Cc1nnsc1Cl,2.56
17,Cc1nc(CCNC(=O)NC2CCCc3c2cnn3CCO)cs1 (configuration not stated),6.68
18,CC(C(=O)Nc1nccs1)N1CCc2nn(C)c(=O)cc2C1 (configuration not stated),9.17
19,Cc1cn2c(n1)CCC(NC(=O)CCC1CC1)C2 (configuration not stated),-9.69
20,COc1cc(C)nc(N2CCN(C(=O)c3cc(Cl)c[nH]3)CC2)n1,7.32
21,O=C(NCCCNC(=O)c1ccccc1)Nc1ccc(F)cc1F,5.55
22,COc1ccc(C2CCCCCN2S(C)(=O)=O)cc1 (configuration not stated),3.86
23,Cc1cc(C(=O)O)ccc1NS(=O)(=O)c1c(C)nn(C(C)C)c1C,5.31

row,SMILES,cytotoxicity at 10 µM [%]
1,CC(=O)N(C)CC(=O)NCC1(c2c(F)cccc2F)CCCC1,-3.86
2,CC(C)N1C(=O)CC(NC(=O)c2cc(Cl)sc2Cl)C1=O (configuration not stated),-2.27
3,Cc1cc(N)nc(SC2CCCN(Cc3ccccc3)C2=O)n1 (configuration not stated),-5.45
4,N#Cc1ccc(N2CCN(c3ncccn3)CC2)c(C(F)(F)F)c1,36.3
5,CC(C(=O)NCC1CCCCC1)S(=O)(=O)Cc1csc(-c2cccs2)n1 (configuration not stated),-9.44
6,CCc1noc(CN(C)CCC(=O)Nc2ccc(C#N)c(Cl)c2)n1,22.5
7,Cc1nc(C2CCCN2CCc2ccccn2)no1 (configuration not stated),7.28
8,Cc1csc(CCCNC(C)CC(=O)Nc2cccc(C)c2C)n1 (configuration not stated),5.76
9,COC(=O)C1(C)CCN(C(=O)NCCc2c(C)[nH]c3ccccc23)C1 (configuration not stated),0.807
10,O=C(NCC1Cn2nnc(-c3ccoc3)c2CO1)c1ccc[nH]1 (configuration not stated),2.61
11,CN(C)C(=O)[C@@H]1C[C@@H]2CCN(Cc3ccncc3)C[C@@H]2O1,6.36
12,Cc1ccc(-c2cnnc(NCC3CCOCC3)n2)o1,-3.64
13,COCC(=O)N1CC[C@]2(O)CCN(C(=O)CCc3ccsc3)C[C@@H]2C1,0.689
14,CCc1nnsc1C(=O)N1CCCC(c2nc3ccccc3[nH]2)C1 (configuration not stated),4.52
15,Cn1c(CCC(=O)N2CCC3(CCCO3)CC2)nc2cccnc21,0.592
16,COCC[C@]1(O)CCN(Cc2nnc(C)s2)C[C@H]1C,8.62
17,O=C(O)CSc1nnc(-c2ccn[nH]2)n1-c1ccccc1C(F)(F)F,-3.85
18,Cc1ccccc1CN1CCN(C(=O)c2cnc(C3CC3)[nH]c2=O)CC1,2.25
19,CCc1cccc(CC)c1NC(=O)c1ccccc1N(C)S(C)(=O)=O,11.4
20,CCC[C@@H]1CN(Cc2c[nH]nc2-c2ccc(F)cc2)C[C@H]1NS(C)(=O)=O,3.25
21,Cc1nc(N2CCC(C(O)c3nccn3C)CC2)c2sccc2n1 (configuration not stated),-19.5
22,Cc1ccc(F)c(OC2(C(=O)O)CCN(C(=O)C3CCCC3)CC2)c1,3.33
23,CCN(Cc1cnn(CC)c1)C(=O)Cn1c(=O)ccc2ccccc21,2.37

row,SMILES,cytotoxicity at 10 µM [%]
1,COc1cccc(NC(=O)CN2CCN(S(C)(=O)=O)CC2)c1,-1
2,CN1CCN(Cc2ccc(-c3ccc4[nH]ccc4c3)nc2)CC1,-9.17
3,Cc1ccc(-c2nn(-c3cccc(F)c3)cc2CN(CCO)CCO)o1,8.43
4,CCOC(=O)c1cc2c(=O)[nH]c(=O)n(CCc3ccccc3)c2nc1C,-6.28
5,COC(=O)CCCn1ccnc1C(C)c1ccccc1 (configuration not stated),-6.73
6,N[C@H]1CN(C(=O)Cc2cc(F)cc(Cl)c2)C[C@@H]1C1CC1,0.0152
7,Cc1ccc2cc(CNCCCO)c(=O)[nH]c2c1,0.127
8,Clc1ccccc1-c1nnc(CN2CCCC2Cn2cncn2)o1 (configuration not stated),-9.03
9,CCC(CC)c1nnc(NC(=O)NC(C)Cn2cccn2)s1 (configuration not stated),3.91
10,Cc1cc(C(=O)N2CCCN(Cc3cnn(C)c3)CC2)no1,-2.92
11,CC(Oc1ccccc1)C(=O)N1CCCN(Cc2cscn2)CC1 (configuration not stated),-3.92
12,OC(COCc1ccc2c(c1)OCO2)CN1CC(n2cccn2)C1 (configuration not stated),-5.89
13,Cc1ccc(N2CCCC(NCc3cc(C)on3)C2)nn1 (configuration not stated),-4.8
14,CCc1nc(C2CCCN(C(=O)c3ccc(F)cc3)C2)no1 (configuration not stated),-40.5
15,COCc1cccc(CNCc2c(C)nn(C)c2N2CCOCC2)c1,-8.93
16,CC(c1nc(C2CC2)no1)N1CCN(Cc2ccccc2)CC1 (configuration not stated),-5
17,CNC(=O)C1CCN(C(=O)c2cccn2Cc2cccs2)CC1,-3.74
18,CCCNC(=O)N1CCN(Cc2cc(C)no2)CC1,-1.18
19,Cc1cnn(C2CN(CC(=O)NCCc3ccccc3)C2)c1,-0.956
20,CC(C)c1nn(C)c(N2CCOCC2)c1CNC(C)c1cccs1 (configuration not stated),-5.06
21,CC(C)c1noc(C(C)N2CCN(Cc3ccco3)CC2)n1 (configuration not stated),-7.67
22,Cc1cnn(CCNCc2ccc(F)cc2Cl)c1,-5.16
23,Cc1ncsc1C(=O)NCCn1nc2ccccn2c1=O,0.00307

row,SMILES,cytotoxicity at 10 µM [%]
1,Cc1nc(C2CCCN2CC(=O)N(Cc2ccsc2)C2CC2)no1 (configuration not stated),-12.1
2,Fc1ccc(CN2CCCC2Cn2cccn2)c2ncccc12 (configuration not stated),-5.11
3,Cn1ccc(CN2CCC(NC(=O)NC3CCCCC3)CC2)cc1=O,-6.26
4,CCN(CC)C(=O)Cn1ccc2cc(NC(=O)C3CCCO3)ccc21 (configuration not stated),1.35
5,Cc1cnn(CC2CCCCN2Cc2noc(C3CC3)n2)c1 (configuration not stated),-9.32
6,Cc1ncsc1C(=O)N(C)CCc1ccncc1,-3.81
7,Cc1cnn(CCNCc2csc(-c3ccc4c(c3)OCO4)n2)c1,-6.41
8,CCc1nc(CN2CCCC(NCc3ccc(C(N)=O)cc3)C2)no1 (configuration not stated),-12.3
9,COc1ccccc1CC(=O)N1CCCC(n2nc(C)cc2C)C1 (configuration not stated),-4.48
10,Cc1noc(C)c1CNCC1CCN(CC(O)c2ccccc2)CC1 (configuration not stated),-0.65
11,Cc1nc(C)n(CC2CCCN(CCCOc3ccccc3)C2)n1 (configuration not stated),3.15
12,O=C(NCc1csc(Br)c1)c1ccncc1,4.38
13,CN(C)Cc1cc(C2CCN(C(=O)C3CCCNC3)CC2)nn1C (configuration not stated),-8.67
14,O=C(C1CCCCC1)N1C[C@H]2CNC[C@H]2C1,-11.9
15,c1cc(CN2CCc3c(nnn3CC3CC3)C2COCC2CC2)co1 (configuration not stated),2.02
16,c1ccc([C@@H]2CN(Cc3cccnc3)C[C@H]2c2cc[nH]n2)cc1,-4.24
17,NC(=O)c1ccc(C2CCCNC2)nc1 (configuration not stated),-15.1
18,O=C(NC1CC1)[C@@H]1CCO[C@@H]2CCN(Cc3ccsc3)C[C@H]21,4.4
19,c1cncc(CN2CCc3c(nnn3CC3CC3)C2COCC2CC2)c1 (configuration not stated),3.88
20,C[C@@H]1C(=O)NC[C@H]2CN(Cc3ccsc3)C[C@H]21,4.22
